Shown are actives, neighbours in structure and some others; about 3% of the full set was active somewhere.
SENP1 FRET inh: human SENP1 catalytic domain inhibitors, primary screen, biochemical, FRET, uHTS. recombinant SENP1 catalytic domain, CyPet-SUMO1-YPet FRET cleavage. Sentrin-specific protease 1 (Homo sapiens), Q9P0U3. inhibition, % at 10 µM. AID 624204, 2012. hit rate 0.21% among 360,000;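 active means inhibition at least 30% at 10 µM, raw YFP signal under a set limit, fluorescence ratio 0.5 to 1.5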;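 further: 0% = enzyme with DMSO and 100% = no enzyme wells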
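Material: hSENP1 catalytic domain, recombinant; medium: Tris pH 8 with BME, BSA, NP40 and catalase; compound: single concentration of 10 µM compound, 0.5% DMSO final; technique: FRET read of cyan and yellow fluorescence; timing: 50 min enzyme reaction, room temperature, light-protected; reagent: SFCypet-SUMO1-SFYpet substrate at 25 nM; control set: no-enzyme low, enzyme-DMSO high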
Myeloid diff MLP: induction of myeloid progenitor differentiation, primary screen, cell-based, flow cytometry, MLPCN library; calls only at 10 µM; ER-HoxA9 myeloid progenitors, lysozyme-GFP differentiation; hit rate 1% among 360,000; AID 624256, 2012;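 active means normalized GFP-positive differentiation at or above the plate's own cutoff, the solvent-only control mean plus 3 SD; inconclusive means no clear call, values can overlap the other calls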;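 further: cells exposed to compound for four days before flow analysis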
Pemphigus Ab inh: inhibitors of pemphigus antibody binding to DSG3, primary screen, biochemical, bead-based, flow cytometry, scFv-GFP | Desmoglein-3 (Homo sapiens), P32926 | DSG3-coupled beads, scFv-anti-DSG3-GFP binding; stronger effect = lower value | binding (percent of control), % at 10 µM | hit rate 0.48% among 310,000 | AID 588358, 2011;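 active means binding more than 3 SD below its plate's average and above zero; inconclusive means below that plate limit but binding exactly zero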
Target sequence (P32926 whole entry, looked up): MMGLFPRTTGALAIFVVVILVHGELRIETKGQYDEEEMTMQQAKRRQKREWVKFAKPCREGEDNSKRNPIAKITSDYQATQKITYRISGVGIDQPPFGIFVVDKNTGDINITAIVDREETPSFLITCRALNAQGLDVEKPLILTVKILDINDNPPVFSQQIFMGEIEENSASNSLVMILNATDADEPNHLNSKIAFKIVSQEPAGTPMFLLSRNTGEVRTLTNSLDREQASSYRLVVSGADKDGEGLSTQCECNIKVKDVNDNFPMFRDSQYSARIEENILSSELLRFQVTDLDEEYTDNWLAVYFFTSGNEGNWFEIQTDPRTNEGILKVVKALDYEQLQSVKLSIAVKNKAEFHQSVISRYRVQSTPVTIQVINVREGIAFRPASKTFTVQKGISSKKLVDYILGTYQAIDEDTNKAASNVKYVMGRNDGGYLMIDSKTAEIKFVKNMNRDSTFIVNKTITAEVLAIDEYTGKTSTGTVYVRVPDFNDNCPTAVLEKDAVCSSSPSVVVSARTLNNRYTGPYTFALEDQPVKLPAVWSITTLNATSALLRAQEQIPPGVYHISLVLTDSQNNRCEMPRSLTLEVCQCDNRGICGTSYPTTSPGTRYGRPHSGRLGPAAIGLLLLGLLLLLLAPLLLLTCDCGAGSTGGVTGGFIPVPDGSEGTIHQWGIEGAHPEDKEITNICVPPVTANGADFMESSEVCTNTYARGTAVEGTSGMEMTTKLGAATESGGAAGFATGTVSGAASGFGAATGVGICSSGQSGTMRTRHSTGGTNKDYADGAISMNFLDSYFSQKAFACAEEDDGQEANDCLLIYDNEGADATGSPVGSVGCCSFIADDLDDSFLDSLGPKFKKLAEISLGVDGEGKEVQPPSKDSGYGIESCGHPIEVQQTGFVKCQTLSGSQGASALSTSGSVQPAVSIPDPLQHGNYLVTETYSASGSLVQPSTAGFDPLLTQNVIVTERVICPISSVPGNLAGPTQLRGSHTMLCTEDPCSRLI
Granule exo inh: LAMP-1 surface exposure blockers, TALL-104 cells – cell-based, flow cytometry, MLPCN library, primary screen. TALL-104 LAMP-1 surface exposure; cells stimulated with thapsigargin and PMA. inhibition, % at 10 µM. hit rate 0.66% among 360,000. AID 651702, 2012;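 active means inhibition above about 55%, limit read from the data; inconclusive means no clear call, values can overlap the other calls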
HNF4A DNA FP: change in binding of human HNF4A to DNA, primary screen, biochemical, fluorescence polarization, FITC-DNA | activity change, % at 10 µM | AID 1224865, 2016 | 1 h | hit rate 0.3% among 360,000; in the data active means activity change above about 30%, passing the limit was not always enough
H9c2 protect: cardioprotection against H2O2-induced cell death, primary screen, uHTS, H9c2 cells, ATPLite luminescence; H9c2 cardiomyocytes, H2O2 injury protection, 2 h; protection from H2O2 cell death, % at 20 µM; hit rate 0.63% among 360,000; AID 588492, 2011;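 active means compounds giving at least 50% protection of heart cells from peroxide-induced death in the single-dose screen, raw or plate-pattern-corrected value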;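 further: 0% = DMSO wells with peroxide and 100% = DMSO wells without peroxide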
Active calls of the source: *; i = inactive; ? = inconclusive; · = no result shown; + = active, no number.

SMILES	SENP1 FRET inh	Myeloid diff MLP	Pemphigus Ab inh	Granule exo inh	HNF4A DNA FP	H9c2 protect
CC[n+]1c(/C=C/N(C)c2ccccc2)oc2ccccc21	2	?	188	0	26	-6
Cc1nn(C)c(C)c1NC(=O)COc1ccc(Cl)cc1Br	2	i	·	8	-5	-14
CC(C)C[C@H](NC(=O)OC(C)(C)C)C(=O)N1CCC(C(=O)N[C@@H](Cc2c[nH]c3ccccc23)C(=O)O)CC1	2	i	?	-1	-2	-2
CCCCCNC(=O)C(c1cccc2ccccc12)n1c(=O)c(-c2ccco2)nc2ccccc21 (centres undefined)	-49	i	·	0	40*	·
O=C(CCC(=O)N1CCCc2ccccc21)N1CCN(S(=O)(=O)c2ccccc2)CC1	0	i	109	1	1	8
CN(C)S(=O)(=O)c1cccc(-n2sc3ccccc3c2=O)c1	0	i	29*	-1	5	-2
Cc1[nH]n(-c2ccccc2)c(=O)c1/C=N/NC(=O)c1cccc([N+](=O)[O-])c1	0	?	115	2	-7	8
CN(C)Cc1c(C(=O)N/N=C/c2ccccc2OCc2c(F)cccc2Cl)nnn1-c1nonc1N	1	?	107	95*	3	8
CN(C)CCCNC(=O)/C(=C/c1ccc(-c2ccc([N+](=O)[O-])cc2)o1)NC(=O)c1ccccc1	-28	+	118	10	2	4
O=C(Cn1nnc2ccccc2c1=O)N[C@H](C(=O)O)c1ccccc1	3	i	102	0	2	-2
O=C(Nc1nc2c(cc3c4c(cccc42)CC3)s1)c1ccccc1Cl	-171	i	·	-6	-3	-4
COc1ccc(CNC(=O)CN2C(=O)NC3(CCCc4sccc43)C2=O)cc1OC (centres undefined)	1	i	91	-1	1	7
CCN1CCN(S(=O)(=O)c2ccc(Cl)c(C(=O)N(CCc3ccccc3)Cc3ccccc3)c2)CC1	0	+	101	-1	-2	-3
CCN(CC)CCNC(=O)c1[nH]c2ccc(OCc3ccccc3)cc2c1C	0	i	99	5	2	-10
CC1(C)CC(=O)C=C(Nc2ccc(C(=O)O)c(O)c2)C1	-92	i	94	-3	-2	-1
COc1cc(-c2cc(NC=O)c3ncc(-c4cccc(C(F)(F)F)c4)n3c2)cc(OC)c1OC	-8	i	·	9	11	59*
Cc1cc[n+](-c2nc3ccccc3nc2C(=C=[N-])C#N)cc1	-11	i	·	0	26	4
Cc1ccc(NC(=O)COC(=O)CCC(=O)c2cccs2)c(C)c1	6	+	91*	-1	3	1
O=C(NNS(=O)(=O)c1ccccc1[N+](=O)[O-])c1ccccc1Cl	1	+	107	-4	-1	-5
Nc1nc2c(ncn2COCCO)c(=O)[nH]1	0	i	116	4	·	16
c1ccc(CNc2ncnc3c2cnn3Cc2ccccc2)cc1	1	+	96	-1	0	16
O=[N+]([O-])/C=C\c1ccc(N2CCCC2)c(F)c1	9	·	·	75*	3	-17
COc1ccccc1NS(=O)(=O)c1cc([N+](=O)[O-])ccc1N/N=C/c1sc(N2CCOCC2)nc1-c1ccccc1	-26	+	115	1	75*	-2
NNC(=O)c1cc2c(N3CCC(Cc4ccccc4)CC3)ncnc2s1	-4	+	·	17	2	-26
O=c1[nH]nc(CNc2ccc(C(F)(F)F)cc2)c2ccccc12	2	i	87	8	2	69*
SMILES	SENP1 FRET inh	Myeloid diff MLP	Pemphigus Ab inh	Granule exo inh	HNF4A DNA FP	H9c2 protect
CCN(CC(=O)Nc1ccc2c(c1)OCCO2)C(=O)c1ccc([N+](=O)[O-])s1	-2	i	96	1	2	-5
CSCC[C@H](NC(=O)C1CCN(S(=O)(=O)c2ccc(C)cc2)CC1)C(=O)NCC1CCCO1 (some centres undefined)	1	i	·	-3	4	-4
CN(C)c1ccc(C(=O)N/N=C/c2ccccn2)cc1	0	i	109	-1	0	5
O=C(c1ccc(Br)o1)N1CCN(c2ccc3nnc(-c4ccc(F)cc4)n3n2)CC1	1	i	102	0	-6	52*
Cn1ncc(Cl)c1C(=O)N/N=C/c1ccccn1	0	i	87	0	-2	51*
CSc1cc(-c2ccccc2)n(C)c(=O)c1C#N	0	i	99	-1	1	-1
CCOC(=O)C(C(=O)OCC)c1cc(Br)c2noc3c2c1C(=O)c1ccccc1-3	-22	?	101	98*	-43	-37
O=C(Cn1cc(C(F)(F)F)ccc1=O)NCC1CCCO1 (centres undefined)	1	i	108	-15	3	6
Cc1cccc(OC(C)c2ccnc3nc(/N=C/N(C)C)nn23)c1 (centres undefined)	0	i	126	10	-1	8
CN(CCC#N)C(=O)COC(=O)c1ccc2c(c1)C(=O)N(C1CCCCC1)C2=O	2	i	·	-2	-1	-3
Cc1ccc2c(CC(=O)NC3CCS(=O)(=O)C3)coc2c1C (centres undefined)	-1	i	98	6	0	-2
O=C(CCNc1ccc(Cc2ccncc2)cc1)c1ccc([N+](=O)[O-])cc1	4	i	81	90*	3	-8
CCc1cc(C(=O)N2CCCc3ccccc32)sc1C	1	i	104	-2	-1	-5
CCCC(=O)n1nc(-c2cccnc2)nc1NCc1ccccc1	8	i	104	-2	0	0
CCOC(=O)C1CCC(CN(Cc2ccccc2C)S(=O)(=O)c2ccc([N+](=O)[O-])cc2)CC1 (centres undefined)	0	+	·	3	0	-1
O=C(N/N=C/c1cc(Br)cc(Br)c1O)c1cccc(N2CCCC2=O)c1	-27	i	98	-3	8	52*
CCN1/C(=C\c2ccc3cc(C)ccc3[n+]2CC)Sc2cc(C)c(C)cc21	49	?	70	73*	107*	-29
O=C(N/N=C/c1cn(-c2ccccc2)nc1-c1cccnc1)c1ccc(F)cc1	4	i	95	-4	2	71*
O=C(NCCCCc1ccccc1)C12CN(Cc3ccccc3)CC1C(c1cccc([N+](=O)[O-])c1)=NO2 (centres undefined)	0	i	97	6	2	2
